Columns and labels:
Vero [1] = assay: In vitro percent inhibition of replication of vero cells at 10 uM concentration; type: functional; conditions: Chlorocebus sabaeus
How it was run: (§1)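 Uninfected Vero cells were seeded at 0.1 confluency in Dulbecco's medium + 10% fetal calf serum and grown 1 day at 37 °C, 5% CO2. Compound was then added in growth medium. Cells were detached with 0.125% trypsin/0.02% EDTA for 15 min at 37 °C, dispersed by pipetting, stained with Trypan blue and counted by hemocytometer. ED50 came from dose-response curves of at least two independent experiments.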

[2] = In vitro percent inhibition of replication of S-180 cells at 0.1 uM concentration; type: functional; conditions: Mus musculus
How it was run: (§2)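 Mouse L1210 and S-180 suspension cultures were kept in Fischer's medium + 10% horse serum at 37 °C, 5% CO2. Exponentially growing cells at 2 × 10⁴ cells/mL were given compound. The increase in cell number versus drug-free control was counted after 24, 48 and 72 h. ED50 came from dose-response curves of at least two independent experiments.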

Vero [3] = assay: In vitro percent inhibition of replication of vero cells at 1 uM concentration; type: functional; conditions: Chlorocebus sabaeus; how it was run: as §1
[4] = In vitro percent inhibition of replication of S-180 cells at 12.5 uM concentration; type: functional; conditions: Mus musculus; how it was run: as §2
Human alphaherpesvirus 1 [5] = assay: In vitro percent inhibition of replication of HSV-1 cells at 12.5 uM concentration; type: functional; conditions: Human alphaherpesvirus 1, HSV-1
How it was run: (§3)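 Confluent Vero monolayers in Dulbecco's medium + 10% fetal calf serum were infected with HSV-1 strain CL-101 at MOI 10. After 1 h adsorption at 37 °C, the inoculum was removed and the cells washed with PBS. Compound in serum-containing medium was added for 40 h at 37 °C. Virus released by one freeze-thaw was titred by plaque assay on Vero cells. Percent inhibition was pfu relative to drug-free cultures. ED50 came from dose-response curves of at least two independent experiments.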

L1210 [6] = assay: In vitro percent inhibition of replication of L1210 cells at 12.5 uM concentration; type: functional; conditions: Mus musculus; how it was run: as §2
Human alphaherpesvirus 1 [7] = assay: Concentration required to inhibit replication of HSV-1 cell by 50%; type: functional; conditions: Human alphaherpesvirus 1, HSV-1; read-out: ED50 (the source's name); how it was run: as §3
Human alphaherpesvirus 1 [8] = assay: In vitro percent inhibition of replication of HSV-1 cells at 1.25 uM concentration; type: functional; conditions: Human alphaherpesvirus 1, HSV-1; how it was run: as §3
[9] = Therapeutic index was determined as the ratio fo ED50(vero)/ ED50(HSV-1); conditions: monkey, Vero cells
How it was run: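 Ratio of ED50 for uninfected Vero cell replication (cell counts after compound exposure) to ED50 for HSV-1 yield in Vero cells (plaque titration after 40 h infection at MOI 10). Both ED50 values were estimated from dose-response curves of at least two independent experiments.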

L1210 [10] = assay: In vitro percent inhibition of replication of L1210 cells at 25 uM concentration; type: functional; conditions: Mus musculus; how it was run: as §2
[11] = In vitro percent inhibition of replication of S-180 cells at 200 uM concentration; type: functional; conditions: Mus musculus; how it was run: as §2
L1210 [12] = assay: In vitro percent inhibition of replication of L1210 cells at 400 uM concentration; type: functional; conditions: Mus musculus; how it was run: as §2
Vero [13] = assay: In vitro percent inhibition of replication of vero cells at 50 uM concentration; type: functional; conditions: Chlorocebus sabaeus; how it was run: as §1
Vero [14] = assay: In vitro percent inhibition of replication of vero cells at 400 uM concentration; type: functional; conditions: Chlorocebus sabaeus; how it was run: as §1
Human alphaherpesvirus 1 [15] = assay: In vitro percent inhibition of replication of HSV-1 cells at 50 uM concentration; type: functional; conditions: Human alphaherpesvirus 1, HSV-1; how it was run: as §3
L1210 [16] = assay: In vitro percent inhibition of replication of L1210 cells at 50 uM concentration; type: functional; conditions: Mus musculus; how it was run: as §2
Human alphaherpesvirus 1 [17] = assay: In vitro percent inhibition of replication of HSV-1 cells at 10 uM concentration; type: functional; conditions: Human alphaherpesvirus 1, HSV-1; how it was run: as §3
[18] = In vitro percent inhibition of replication of S-180 cells at 25 uM concentration; type: functional; conditions: Mus musculus; how it was run: as §2
[19] = In vitro percent inhibition of replication of S-180 cells at 50 uM concentration; type: functional; conditions: Mus musculus; how it was run: as §2
L1210 [20] = assay: Concentration required to inhibit replication of L1210 cell by 50%; type: functional; conditions: Mus musculus, read-out: ED50 (the source's name); how it was run: as §2
[21] = In vitro percent inhibition of replication of S-180 cells at 100 uM concentration; type: functional; conditions: Mus musculus; how it was run: as §2
Vero [22] = assay: In vitro percent inhibition of replication of vero cells at 100 uM concentration; type: functional; conditions: Chlorocebus sabaeus; how it was run: as §1
L1210 [23] = assay: In vitro percent inhibition of replication of L1210 cells at 100 uM concentration; type: functional; conditions: Mus musculus; how it was run: as §2
[24] = Concentration required to inhibit replication of S-180 cell by 50%; type: functional; conditions: Mus musculus, read-out: ED50 (the source's name); how it was run: as §2
L1210 [25] = assay: In vitro percent inhibition of replication of L1210 cells at 200 uM concentration; type: functional; conditions: Mus musculus; how it was run: as §2
Human alphaherpesvirus 1 [26] = assay: In vitro percent inhibition of replication of HSV-1 cells at 100 uM concentration; type: functional; conditions: Human alphaherpesvirus 1, HSV-1; how it was run: as §3
Vero [27] = assay: Concentration required to inhibit replication of vero cell by 50%; type: functional; conditions: Chlorocebus sabaeus, read-out: ED50 (the source's name); how it was run: as §1
Vero [28] = assay: In vitro percent inhibition of replication of vero cells at 200 uM concentration; type: functional; conditions: Chlorocebus sabaeus; how it was run: as §1
Vero [29] = assay: In vitro percent inhibition of replication of vero cells at 25 uM concentration; type: functional; conditions: Chlorocebus sabaeus; how it was run: as §1
Human alphaherpesvirus 1 [30] = assay: In vitro percent inhibition of replication of HSV-1 cells at 40 uM concentration; type: functional; conditions: Human alphaherpesvirus 1, HSV-1; how it was run: as §3
Human alphaherpesvirus 1 [31] = assay: In vitro percent inhibition of replication of HSV-1 cells at 5 uM concentration; type: functional; conditions: Human alphaherpesvirus 1, HSV-1; how it was run: as §3
Human alphaherpesvirus 1 [32] = assay: In vitro percent inhibition of replication of HSV-1 cells at 80 uM concentration; type: functional; conditions: Human alphaherpesvirus 1, HSV-1; how it was run: as §3
Vero [33] = assay: In vitro percent inhibition of replication of vero cells at 5 uM concentration; type: functional; conditions: Chlorocebus sabaeus; how it was run: as §1
Human alphaherpesvirus 1 [34] = assay: In vitro percent inhibition of replication of HSV-1 cells at 20 uM concentration; type: functional; conditions: Human alphaherpesvirus 1, HSV-1; how it was run: as §3

EC50 (Human alphaherpesvirus 1 [7]) [µM] | EC50 (L1210 [20]) [µM] | EC50 [24] [µM] | Compound | selectivity ratio [9] | inhibition at 25 µM (L1210 [10]) [%] | inhibition at 50 µM (Vero [13]) [%] | inhibition at 50 µM (L1210 [16]) [%] | inhibition at 10 µM (Human alphaherpesvirus 1 [17]) [%] | inhibition at 25 µM [18] [%] | inhibition at 50 µM [19] [%] | inhibition at 100 µM [21] [%] | inhibition at 100 µM (Vero [22]) [%] | inhibition at 100 µM (L1210 [23]) [%] | inhibition at 100 µM (Human alphaherpesvirus 1 [26]) [%] | EC50 (Vero [27]) [µM] | further results
 |  |  | O=c1[nH]c(=O)n([C@H]2C[C@H](O)[C@@H](CO)O2)cc1C(F)(F)F [TRIFLURIDINE] |  |  |  |  |  |  |  |  |  |  |  |  | inhibition at 10 µM (Vero [1]): 100%; inhibition at 0.1 µM [2]: 100%; inhibition at 1 µM (Vero [3]): 63%
12.5 |  |  | CC(=O)OC[C@H]1OC(n2cc(C(F)(F)C(F)(F)F)c(=O)[nH]c2=O)C[C@H]1OC(C)=O (stereo partly drawn) |  |  |  |  |  |  |  |  |  |  |  |  | inhibition at 12.5 µM [4]: 37%; inhibition at 12.5 µM (Human alphaherpesvirus 1 [5]): 51%; inhibition at 12.5 µM (L1210 [6]): 14%; inhibition at 1.25 µM (Human alphaherpesvirus 1 [8]): 26%
5 | 70 | 65 | O=c1[nH]c(=O)n(C2O[C@H](CO)[C@@H](O)[C@@H]2O)cc1C(F)(F)F (stereo partly drawn) | 64 | 19 | 0 | 33 | 74 | 41 | 46 | 59 | 4 | 66 | 99 | 320 | inhibition at 200 µM [11]: 71%; inhibition at 400 µM (L1210 [12]): 87%; inhibition at 400 µM (Vero [14]): 66%; inhibition at 50 µM (Human alphaherpesvirus 1 [15]): 88%; inhibition at 200 µM (L1210 [25]): 84%; inhibition at 200 µM (Vero [28]): 14%
7 | 45 | 25 | CC(=O)OC[C@H]1OC(n2cc(C(F)(F)F)c(=O)[nH]c2=O)[C@H](OC(C)=O)[C@H]1OC(C)=O (stereo partly drawn) | 6.4 | 13 | 57 | 58 | 61 | 47 | 60 | 95 | 100 | 95 |  | 45 | inhibition at 25 µM (Vero [29]): 8%; inhibition at 40 µM (Human alphaherpesvirus 1 [30]): 97%; inhibition at 5 µM (Human alphaherpesvirus 1 [31]): 17%; inhibition at 80 µM (Human alphaherpesvirus 1 [32]): 98%; inhibition at 5 µM (Vero [33]): 0%; inhibition at 20 µM (Human alphaherpesvirus 1 [34]): 92%
> 400 |  |  | O=c1[nH]c(=O)n(C2C[C@@H](O)[C@@H](CO)O2)cc1C(F)(F)C(F)(F)F (stereo partly drawn) |  |  |  |  |  |  |  | 28 |  | 17 | 15 |  | 

Source: ChEMBL document CHEMBL1122491, “Synthesis and biological activity of 5-(trifluoromethyl)- and 5-(pentafluoroethyl)pyrimidine nucleoside analogues” (J Med Chem, 1983)
